Assay [1] in a line: nonspecific flux increase, KCNQ1-free cells – parental CHO cells, counter-screen for KCNQ1 potentiator project (AID 493006;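 active = duplicate-averaged activation above buffer control mean plus 5 SD of those controls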;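 as to activation: fluorescence ratio of max minus min over baseline after K+ and Tl+ depolarization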). The conditions noted are these: parental CHO-K1 cells, FluxOR thallium flux, at 10 µM; hits give high values. An outline of the steps: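 Benchmarks – buffer and R-L3 controls · Assay system – untransfected host CHO-K1 cells with FluxOR thallium dye · Measure – fluorescence change ratio scaled 0% buffer, 100% R-L3 · Technique – kinetic thallium-flux fluorescence · Timing – overnight 37 °C plating, 90 min RT dye, 20 min compound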

In assay [2] the target is Potassium voltage-gated channel subfamily KQT member 1 (Homo sapiens) (UniProt P51787). Kind of assay: enhancement of KCNQ1 channel thallium flux – FluxOR thallium flux, CHO cells, duplicates, confirmation (AID 493007).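 As to outcome: cells depolarized by a potassium plus thallium sulfate stimulus after compound.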 The conditions noted are these: KCNQ1 cell line, FluxOR thallium flux fluorescence, at 10 µM; hits give high values, % of reference activator effect, buffer zero. An outline of the steps:
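Material: CHO cells stably expressing the KCNQ1 potassium channel / Times: dye 90 min then compound 20 min, both at room temperature / Detection: kinetic thallium influx fluorescence with FluxOR dye, 10 s baseline, 110 s post-stimulus / Benchmarks: buffer-only wells as 0% and R-L3 activator as 100% / Replicates: each compound tested in duplicate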

In assay [3] the target is Potassium voltage-gated channel subfamily KQT member 2 (Rattus norvegicus) (UniProt O88943). In words: KCNQ2 thallium flux enhancement – KCNQ2-CHO-K1 cells, selectivity assay for KCNQ1 potentiator project (AID 493009;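 active = mean duplicate potentiation above the buffer control mean plus 5 SD of buffer wells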;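 also: assay conditions were tuned for KCNQ1 rather than KCNQ2 modulators; signal is max minus min fluorescence divided by baseline after thallium stimulus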). The conditions noted are these: FluxOR thallium flux fluorescence, at 10 µM; hits give high values, scaled: buffer 0, activator control 100.
Assay [4] has as its target Potassium voltage-gated channel subfamily KQT member 1 (Homo sapiens) (UniProt P51787). Kind of assay: KCNQ1 activators by electrophysiology – IonWorks patch clamp, KCNQ1-CHO cells, orthogonal assay for KCNQ1 potentiator project, confirmation (AID 493184;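 active = current rise at least 3 SD above the untreated control mean in each of two repeat wells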). The conditions noted are these: automated patch clamp current, at 10 µM; hits give high values. An outline of the steps: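 Probe or stimulus: depolarizing pulse to +40 mV from -90 mV; Material: CHO cells carrying KCNQ1; Compound: one dose, 10 µM final; Signal: automated voltage clamp, amphotericin B perforated patch; Read-out basis: percent current increase versus pre-compound level; Buffer or medium: pH 7.4 external bath; Replication: duplicates.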

We go through 30 molecules from PubChem BioAssay.

Calls of active or inactive are those of the source.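 The calls were made as follows, unless noted: active = potentiation averaged over duplicate wells exceeding buffer-only control mean by more than 3 SD; inactive = the rest.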

Potassium voltage-gated channel subfamily KQT member 2 (Rattus norvegicus), sequence (O88943 whole entry, looked up): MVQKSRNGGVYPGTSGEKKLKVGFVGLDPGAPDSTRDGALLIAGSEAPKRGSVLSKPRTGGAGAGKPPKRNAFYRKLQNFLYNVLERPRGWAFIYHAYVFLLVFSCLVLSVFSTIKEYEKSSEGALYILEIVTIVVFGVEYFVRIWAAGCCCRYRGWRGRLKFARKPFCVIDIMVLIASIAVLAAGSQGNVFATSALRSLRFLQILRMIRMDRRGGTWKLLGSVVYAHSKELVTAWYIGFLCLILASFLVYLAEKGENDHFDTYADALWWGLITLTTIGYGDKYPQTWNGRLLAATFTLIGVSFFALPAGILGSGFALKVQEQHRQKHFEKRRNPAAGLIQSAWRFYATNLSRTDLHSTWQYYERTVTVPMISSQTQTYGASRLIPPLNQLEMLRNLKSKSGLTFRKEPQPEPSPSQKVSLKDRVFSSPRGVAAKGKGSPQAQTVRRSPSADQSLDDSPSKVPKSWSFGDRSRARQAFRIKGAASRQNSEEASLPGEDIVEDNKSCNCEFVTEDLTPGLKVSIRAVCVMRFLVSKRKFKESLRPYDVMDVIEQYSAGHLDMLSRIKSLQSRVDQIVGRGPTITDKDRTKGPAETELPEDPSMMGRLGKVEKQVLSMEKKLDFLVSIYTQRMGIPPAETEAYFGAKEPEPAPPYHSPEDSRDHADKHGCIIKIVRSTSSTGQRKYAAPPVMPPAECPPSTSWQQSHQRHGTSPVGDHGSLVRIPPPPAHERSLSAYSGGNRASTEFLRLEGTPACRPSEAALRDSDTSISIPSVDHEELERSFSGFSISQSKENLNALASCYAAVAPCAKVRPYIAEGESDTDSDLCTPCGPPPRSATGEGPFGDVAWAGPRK
Potassium voltage-gated channel subfamily KQT member 1 (Homo sapiens), sequence (P51787 whole entry, looked up): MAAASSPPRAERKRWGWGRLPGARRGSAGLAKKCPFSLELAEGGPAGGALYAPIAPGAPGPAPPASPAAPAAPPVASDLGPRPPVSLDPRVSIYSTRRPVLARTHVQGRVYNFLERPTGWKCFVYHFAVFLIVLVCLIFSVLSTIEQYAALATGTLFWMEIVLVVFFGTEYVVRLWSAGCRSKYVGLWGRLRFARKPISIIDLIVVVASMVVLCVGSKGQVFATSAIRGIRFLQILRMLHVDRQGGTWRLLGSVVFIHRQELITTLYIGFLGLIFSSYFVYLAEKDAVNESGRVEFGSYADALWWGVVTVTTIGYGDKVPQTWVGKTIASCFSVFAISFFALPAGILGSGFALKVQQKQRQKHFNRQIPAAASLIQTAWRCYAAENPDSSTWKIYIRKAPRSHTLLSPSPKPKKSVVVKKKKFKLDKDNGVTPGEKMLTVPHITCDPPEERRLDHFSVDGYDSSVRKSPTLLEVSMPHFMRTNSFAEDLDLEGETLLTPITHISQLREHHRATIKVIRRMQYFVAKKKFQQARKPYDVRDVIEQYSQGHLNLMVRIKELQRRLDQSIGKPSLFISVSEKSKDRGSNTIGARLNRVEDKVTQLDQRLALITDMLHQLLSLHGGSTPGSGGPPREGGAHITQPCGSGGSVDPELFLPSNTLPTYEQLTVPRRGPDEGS

For the molecule `O=C(NC(=S)Nc1ccccc1N1CCOCC1)c1sc2ccccc2c1Cl`, the outcome in assay [1], in assay [3] and in assay [4] was inactive. Further, the potentiation in assay [2] is 34% (active).
For `CCN(C(=O)COC(=O)c1ccccc1Nc1cccc(C)c1C)C1CCS(=O)(=O)C1` (stereo not given), the result in assay [1], in assay [2], in assay [3] and in assay [4] was inactive.
As to `CC(C)Cc1ccc(C(C)C(=O)Nc2ccc(O)cc2)cc1` (stereo not given), the outcome in assay [1], in assay [2], in assay [3] and in assay [4] was inactive.
As for `CC(=O)CSc1ncnc2sc3c(c12)CCC(C)C3` (stereo not given), in assay [1], the activation was 474% (active). The potentiation in assay [2] is 154% (active); in assay [3] it was 406% (active). The outcome in assay [4] was inactive.
In the same order, the values of `Cc1ccc(N=Cc2cc(Br)cc(Cl)c2O)cc1` are 201% (active), 19% (active), 142% (active) and “inactive”.
In the same order, the values of `COc1ccc(OCC(=O)NNC(=O)c2cccs2)cc1` are 146% (active), 47.5% (active), 168% (active) and “inactive”.
`CCCCOC(=O)Nc1ccccc1C(N)=O`: the result in assay [1], in assay [2], in assay [3] and in assay [4] was inactive.
`CC1(c2ccc(OC(F)F)cc2)NC(=O)N(CC(=O)Nc2ccc(OC(F)F)cc2)C1=O` (stereo not given): the result in assay [1], in assay [2], in assay [3] and in assay [4] was inactive.
For the molecule `S=c1nc(Cc2ccccc2)[nH]c2ccccc12`, in assay [1], the activation is 280% (active). Moreover, the potentiation was 110% (active) in assay [2] and 415% (active) in assay [3]. For the same molecule, in assay [4], the outcome was inactive.
As for `CS(=O)(=O)N1CCN(Cc2ccc(C(F)(F)F)cc2)CC1`, the result in assay [1], in assay [2], in assay [3] and in assay [4] was inactive.
Regarding `O=[N+]([O-])c1ccc(Nc2ccc(Cl)cc2)nc1`, the outcome in assay [1], in assay [2] and in assay [4] was inactive. Besides, in assay [3], the potentiation is 166% (active).
For `O=c1cc(-c2ccccc2)nc2c(-c3ccccc3)c(C(F)(F)F)[nH]n12`, in assay [1], the activation was 626% (active). Moreover, the potentiation in assay [2] was 282% (active); in assay [3] it was 591% (active). In addition, the outcome in assay [4] was inactive.
`CCCCn1c(N)c(N(CC)C(=O)CSCc2c(C)noc2C)c(=O)[nH]c1=O`: the outcome in assay [1], in assay [2], in assay [3] and in assay [4] was inactive.
With `O=C(NC(=S)NCCC1=CCCCC1)c1ccco1`, the activation in assay [1] was 324% (active). The results for the potentiation in assay [2] and in assay [3] were 97% (active) and 315% (active), respectively. The outcome in assay [4] was inactive.
For `O=C(NC(=S)Nc1ccc(N2CCCCC2)cc1)c1cccs1`, in that order: 158% (active), 74.5% (active), 162% (active) and “inactive”.
In the same order, the values of `C=CCn1c(=S)[nH]c2sc3c(c2c1=O)CCC3` are 364% (active), 124% (active), 301% (active) and “inactive”.
Take `O=C(CN1C(=O)COc2ccccc21)N(Cc1cccnc1)Cc1cccc(F)c1`: the result in assay [1], in assay [2], in assay [3] and in assay [4] was inactive.
On to `S=c1[nH]nc(-c2ccco2)n1/N=C/c1ccc(Cl)c(Cl)c1`, for which the activation in assay [1] is 512% (active). In addition, the potentiation in assay [2] is 290% (active); in assay [3], 145% (active). In addition, the result in assay [4] was inactive.
For `S=c1nc[nH]c2c1sc1nc(-c3ccccc3)c3c(c12)CCCC3`, in that order: 456% (active), 328% (active), 499% (active) and “inactive”.
In the same order, the values of `S=c1[nH]c2ccc(Cl)cc2s1` are 614% (active), 228% (active), 526% (active) and “inactive”.
In the same order, the values of `CC1Cc2ccccc2N1C(=S)NC(=O)c1ccc(Cl)cc1Cl` (stereo not given) are 214% (active), 91.5% (active), 248% (active) and “inactive”.
Take `O=C(O)CCCN1C(=O)C2C3c4ccccc4C(c4ccccc43)[C@@H]2C1=O` (stereo not given in full): the result in assay [1], in assay [2], in assay [3] and in assay [4] was inactive.
In the case of `CC(=O)Oc1c(-c2ccc(Br)o2)oc2ccccc2c1=O`, in assay [1], the activation is 480% (active). In addition, the potentiation in assay [2] was 109% (active); in assay [3], 482% (active). The result in assay [4] was inactive.
In the case of `COC(=O)c1ccc(COC(=O)c2ccccn2)cc1`, the outcome in assay [1] and in assay [4] was inactive. In addition, the potentiation is 65% (active) in assay [2] and 157% (active) in assay [3].
For `CNC(C)C#Cc1ccc2sc3cccc(OC)c3c(=O)c2c1` (stereo not given), the outcome in assay [1], in assay [2], in assay [3] and in assay [4] was inactive.
Take `CC(C)(C)CC(C)(C)NC(=S)NC1CCN(Cc2ccccc2)CC1`: the result in assay [1], in assay [2], in assay [3] and in assay [4] was inactive.
`Cc1c(-c2ccccc2)sc2nc[nH]c(=S)c12`: in assay [1], the activation was 307% (active). For the same molecule, the potentiation in assay [2] is 130% (active); in assay [3], 304% (active). The outcome in assay [4] was inactive.
`CCOC(=O)c1c(NC(=S)NCC2CCCO2)sc(C)c1C` (stereo not given): the result in assay [1], in assay [2], in assay [3] and in assay [4] was inactive.
Take `Cc1cc(N2CCN(C)CC2)nc2ccc(NC(=S)NCCCN3CCc4ccccc4C3)cc12`: the outcome in assay [1], in assay [2], in assay [3] and in assay [4] was inactive.
With `CC1(C)CC2CC(C)(CN2C(=S)NC(=O)c2ccccc2Cl)C1` (stereo not given), the activation in assay [1] was 341% (active). In addition, the potentiation in assay [2] was 154% (active); in assay [3] it was 426% (active). In addition, the outcome in assay [4] was inactive.
